Assay results taken from ChEMBL document CHEMBL1138525 (J Med Chem, 2009).

What was measured:
[1] = system: P2Y purinoceptor 2 (Homo sapiens), P41231 [UNDEFINED MUTATION]; test: Ratio of EC50 for N-terminal HA epitope-tagged human P2Y2 receptor C278S mutant to EC50 for wild type 3 human P2Y2 receptor
P2Y purinoceptor 2 [2] = molecular target: P2Y purinoceptor 2 (Homo sapiens, UniProt P41231, C278S); test: Agonist activity at N-terminal HA epitope-tagged human P2Y2 receptor C278S mutant expressed in human 1321N1 cells assessed as increase in intracellular calcium level; assay type: functional, cell-based
Chain of P2Y purinoceptor 2 (Homo sapiens, UniProt P41231, C278S) (P41231 whole entry C278S): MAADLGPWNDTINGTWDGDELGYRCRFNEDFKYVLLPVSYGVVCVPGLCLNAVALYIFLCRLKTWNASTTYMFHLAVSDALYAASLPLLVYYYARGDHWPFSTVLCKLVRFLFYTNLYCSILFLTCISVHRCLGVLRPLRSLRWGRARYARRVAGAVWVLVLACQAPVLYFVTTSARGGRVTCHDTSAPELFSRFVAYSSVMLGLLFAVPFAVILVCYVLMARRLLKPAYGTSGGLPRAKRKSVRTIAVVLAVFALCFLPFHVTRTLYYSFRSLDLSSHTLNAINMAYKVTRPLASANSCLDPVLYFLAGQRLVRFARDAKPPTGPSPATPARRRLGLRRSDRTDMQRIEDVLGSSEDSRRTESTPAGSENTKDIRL
Outline: (§1)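 1321N1 astrocytoma cells stably expressing mutant receptor (retroviral transfection, G418 selection), loaded with Oregon Green BAPTA-1/AM in Krebs-HEPES pH 7.4 for 1 h at room temperature. Plated at 150000 cells/well and held 20 min at 28 °C in the dark. Efficacy relative to 100 µM carbachol.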

[3] = system: P2Y purinoceptor 2 (Homo sapiens), P41231 [UNDEFINED MUTATION]; test: Ratio of EC50 for N-terminal HA epitope-tagged human P2Y2 receptor Y118A mutant to EC50 for wild type 3 human P2Y2 receptor
[4] = system: P2Y purinoceptor 2 (Homo sapiens), P41231 [S296A]; test: Agonist activity at N-terminal HA epitope-tagged human P2Y2 receptor S296A mutant expressed in human 1321N1 cells assessed as increase in intracellular calcium level relative to carbachol; assay type: functional, cell-based
Chain of P2Y purinoceptor 2 (Homo sapiens), P41231 [S296A] (P41231 whole entry S296A): as the sequence (P41231 whole entry C278S) above, with S278C, S296A counted along it
Outline: (§2)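 Retrovirally transduced stable 1321N1 astrocytoma lines (wild-type lines of differing expression, or mutants) in suspension, loaded with Oregon Green BAPTA-1/AM for 1 h at room temperature. Cells were plated at 150000 per well in Krebs-HEPES pH 7.4 and held 20 min at 28 °C in the dark. Agonist was then injected, with fluorescence read at ex 485/em 520 nm for 60 × 0.4 s.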

P2Y purinoceptor 2 [5] = molecular target: P2Y purinoceptor 2 (Homo sapiens, UniProt P41231, S296A); test: Agonist activity at N-terminal HA epitope-tagged human P2Y2 receptor S296A mutant expressed in human 1321N1 cells assessed as increase in intracellular calcium level; assay type: functional, cell-based
Chain of P2Y purinoceptor 2 (Homo sapiens, UniProt P41231, S296A) (P41231 whole entry S296A): as the sequence (P41231 whole entry C278S) above, with S278C, S296A counted along it
Outline: (§3)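 Retrovirally transduced stable 1321N1 astrocytoma lines (wild-type lines of differing expression, or mutants) in suspension, loaded with Oregon Green BAPTA-1/AM for 1 h at room temperature. Cells were plated at 150000 per well in Krebs-HEPES pH 7.4 and held 20 min at 28 °C in the dark.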

P2Y purinoceptor 2 [6] = molecular target: T1, P2Y purinoceptor 2 (Homo sapiens, UniProt P41231); test: Agonist activity at N-terminal HA epitope-tagged wild type 3 human P2Y2 receptor expressed in human 1321N1 cells assessed as increase in intracellular calcium level relative to carbachol; assay type: functional, cell-based; outline: as §2
T1 sequence (P41231 whole entry): as the sequence (P41231 whole entry C278S) above, with S278C counted along it

P2Y purinoceptor 2 [7] = molecular target: T1, P2Y purinoceptor 2; test: Agonist activity at N-terminal HA epitope-tagged wild type human P2Y2 receptor expressed in human 1321N1 cells assessed as increase in intracellular calcium level; assay type: functional, cell-based; outline: as §2
P2Y purinoceptor 2 [8] = molecular target: T1, P2Y purinoceptor 2; test: Agonist activity at N-terminal HA epitope-tagged wild type 3 human P2Y2 receptor expressed in human 1321N1 cells assessed as increase in intracellular calcium level; assay type: functional, cell-based; outline: as §3
P2Y purinoceptor 2 [9] = molecular target: T1, P2Y purinoceptor 2; test: Agonist activity at N-terminal HA epitope-tagged wild type 4 human P2Y2 receptor expressed in human 1321N1 cells assessed as increase in intracellular calcium level; assay type: functional, cell-based; outline: as §3
P2Y purinoceptor 2 [10] = molecular target: P2Y purinoceptor 2 (Homo sapiens, UniProt P41231, Y114A); test: Agonist activity at N-terminal HA epitope-tagged human P2Y2 receptor Y114A mutant expressed in human 1321N1 cells assessed as increase in intracellular calcium level; assay type: functional, cell-based; outline: as §1
Chain of P2Y purinoceptor 2 (Homo sapiens, UniProt P41231, Y114A) (P41231 whole entry Y114A): as the sequence (P41231 whole entry C278S) above, with Y114A, S278C counted along it

P2Y purinoceptor 2 [11] = molecular target: T1, P2Y purinoceptor 2; test: Agonist activity at N-terminal HA epitope-tagged wild type 4 human P2Y2 receptor expressed in human 1321N1 cells assessed as increase in intracellular calcium level relative to carbachol; assay type: functional, cell-based; outline: as §2
[12] = system: P2Y purinoceptor 2 (Homo sapiens), P41231 [Y114A]; test: Agonist activity at N-terminal HA epitope-tagged human P2Y2 receptor Y114A mutant expressed in human 1321N1 cells assessed as increase in intracellular calcium level relative to carbachol; assay type: functional, cell-based; outline: as §2
Chain of P2Y purinoceptor 2 (Homo sapiens), P41231 [Y114A] (P41231 whole entry Y114A): as the sequence (P41231 whole entry C278S) above, with Y114A, S278C counted along it

P2Y purinoceptor 2 [13] = molecular target: P2Y purinoceptor 2 (Homo sapiens, UniProt P41231, R177A/R180A); test: Agonist activity at N-terminal HA epitope-tagged human P2Y2 receptor R177A_R180A double mutant expressed in human 1321N1 cells assessed as increase in intracellular calcium level; assay type: functional, cell-based; outline: as §1
Chain of P2Y purinoceptor 2 (Homo sapiens, UniProt P41231, R177A/R180A) (P41231 whole entry R177A/R180A): as the sequence (P41231 whole entry C278S) above, with R177A, R180A, S278C counted along it

[14] = system: P2Y purinoceptor 2 (Homo sapiens), P41231 [R177A,R180A]; test: Agonist activity at N-terminal HA epitope-tagged human P2Y2 receptor R177A_R180A double mutant expressed in human 1321N1 cells assessed as increase in intracellular calcium level relative to carbachol; assay type: functional, cell-based; outline: as §2
Chain of P2Y purinoceptor 2 (Homo sapiens), P41231 [R177A,R180A] (P41231 whole entry R177A/R180A): as the sequence (P41231 whole entry C278S) above, with R177A, R180A, S278C counted along it

P2Y purinoceptor 2 [15] = molecular target: P2Y purinoceptor 2 (Homo sapiens, UniProt P41231, R177A); test: Agonist activity at N-terminal HA epitope-tagged human P2Y2 receptor R177A mutant expressed in human 1321N1 cells assessed as increase in intracellular calcium level; assay type: functional, cell-based; outline: as §1
Chain of P2Y purinoceptor 2 (Homo sapiens, UniProt P41231, R177A) (P41231 whole entry R177A): as the sequence (P41231 whole entry C278S) above, with R177A, S278C counted along it

[16] = system: P2Y purinoceptor 2 (Homo sapiens), P41231 [R177A]; test: Agonist activity at N-terminal HA epitope-tagged human P2Y2 receptor R177A mutant expressed in human 1321N1 cells assessed as increase in intracellular calcium level relative to carbachol; assay type: functional, cell-based; outline: as §2
Chain of P2Y purinoceptor 2 (Homo sapiens), P41231 [R177A] (P41231 whole entry R177A): as the sequence (P41231 whole entry C278S) above, with R177A, S278C counted along it

P2Y purinoceptor 2 [17] = molecular target: P2Y purinoceptor 2 (Homo sapiens, UniProt P41231, R180A); test: Agonist activity at N-terminal HA epitope-tagged human P2Y2 receptor R180A mutant expressed in human 1321N1 cells assessed as increase in intracellular calcium level; assay type: functional, cell-based; outline: as §1
Chain of P2Y purinoceptor 2 (Homo sapiens, UniProt P41231, R180A) (P41231 whole entry R180A): as the sequence (P41231 whole entry C278S) above, with R180A, S278C counted along it

[18] = system: P2Y purinoceptor 2 (Homo sapiens), P41231 [R180A]; test: Agonist activity at N-terminal HA epitope-tagged human P2Y2 receptor R180A mutant expressed in human 1321N1 cells assessed as increase in intracellular calcium level relative to carbachol; assay type: functional, cell-based; outline: as §2
Chain of P2Y purinoceptor 2 (Homo sapiens), P41231 [R180A] (P41231 whole entry R180A): as the sequence (P41231 whole entry C278S) above, with R180A, S278C counted along it

P2Y purinoceptor 2 [19] = molecular target: P2Y purinoceptor 2 (Homo sapiens, UniProt P41231, R272A); test: Agonist activity at N-terminal HA epitope-tagged human P2Y2 receptor R272A mutant expressed in human 1321N1 cells assessed as increase in intracellular calcium level; assay type: functional, cell-based; outline: as §1
Chain of P2Y purinoceptor 2 (Homo sapiens, UniProt P41231, R272A) (P41231 whole entry R272A): as the sequence (P41231 whole entry C278S) above, with R272A, S278C counted along it

[20] = system: P2Y purinoceptor 2 (Homo sapiens), P41231 [R272A]; test: Agonist activity at N-terminal HA epitope-tagged human P2Y2 receptor R272A mutant expressed in human 1321N1 cells assessed as increase in intracellular calcium level relative to carbachol; assay type: functional, cell-based; outline: as §2
Chain of P2Y purinoceptor 2 (Homo sapiens), P41231 [R272A] (P41231 whole entry R272A): as the sequence (P41231 whole entry C278S) above, with R272A, S278C counted along it

P2Y purinoceptor 2 [21] = molecular target: P2Y purinoceptor 2 (Homo sapiens, UniProt P41231, Y118A); test: Agonist activity at N-terminal HA epitope-tagged human P2Y2 receptor Y118A mutant expressed in human 1321N1 cells assessed as increase in intracellular calcium level; assay type: functional, cell-based; outline: as §1
Chain of P2Y purinoceptor 2 (Homo sapiens, UniProt P41231, Y118A) (P41231 whole entry Y118A): as the sequence (P41231 whole entry C278S) above, with Y118A, S278C counted along it

P2Y purinoceptor 2 [22] = molecular target: P2Y purinoceptor 2 (Homo sapiens, UniProt P41231, R194H); test: Agonist activity at N-terminal HA epitope-tagged human P2Y2 receptor R194H mutant expressed in human 1321N1 cells assessed as increase in intracellular calcium level; assay type: functional, cell-based; outline: as §1
Chain of P2Y purinoceptor 2 (Homo sapiens, UniProt P41231, R194H) (P41231 whole entry R194H): as the sequence (P41231 whole entry C278S) above, with R194H, S278C counted along it

[23] = system: P2Y purinoceptor 2 (Homo sapiens), P41231 [R194H]; test: Agonist activity at N-terminal HA epitope-tagged human P2Y2 receptor R194H mutant expressed in human 1321N1 cells assessed as increase in intracellular calcium level relative to carbachol; assay type: functional, cell-based; outline: as §2
Chain of P2Y purinoceptor 2 (Homo sapiens), P41231 [R194H] (P41231 whole entry R194H): as the sequence (P41231 whole entry C278S) above, with R194H, S278C counted along it

P2Y purinoceptor 2 [24] = molecular target: P2Y purinoceptor 2 (Homo sapiens, UniProt P41231, Y198A); test: Agonist activity at N-terminal HA epitope-tagged human P2Y2 receptor Y198A mutant expressed in human 1321N1 cells assessed as increase in intracellular calcium level; assay type: functional, cell-based; outline: as §1
Chain of P2Y purinoceptor 2 (Homo sapiens, UniProt P41231, Y198A) (P41231 whole entry Y198A): as the sequence (P41231 whole entry C278S) above, with Y198A, S278C counted along it

[25] = system: P2Y purinoceptor 2 (Homo sapiens), P41231 [Y198A]; test: Agonist activity at N-terminal HA epitope-tagged human P2Y2 receptor Y198A mutant expressed in human 1321N1 cells assessed as increase in intracellular calcium level relative to carbachol; assay type: functional, cell-based; outline: as §2
Chain of P2Y purinoceptor 2 (Homo sapiens), P41231 [Y198A] (P41231 whole entry Y198A): as the sequence (P41231 whole entry C278S) above, with Y198A, S278C counted along it

[26] = system: P2Y purinoceptor 2 (Homo sapiens), P41231 [C278S]; test: Agonist activity at N-terminal HA epitope-tagged human P2Y2 receptor C278S mutant expressed in human 1321N1 cells assessed as increase in intracellular calcium level relative to carbachol; assay type: functional, cell-based; outline: as §2
Chain of P2Y purinoceptor 2 (Homo sapiens), P41231 [C278S] (P41231 whole entry C278S): as the sequence (P41231 whole entry C278S) above

[27] = system: P2Y purinoceptor 2 (Homo sapiens), P41231 [UNDEFINED MUTATION]; test: Ratio of EC50 for N-terminal HA epitope-tagged human P2Y2 receptor R177A_R180A double mutant to EC50 for wild type 4 human P2Y2 receptor
[28] = system: P2Y purinoceptor 2 (Homo sapiens), P41231 [UNDEFINED MUTATION]; test: Ratio of EC50 for N-terminal HA epitope-tagged human P2Y2 receptor Y114A mutant to EC50 for wild type 3 human P2Y2 receptor
Outline: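 HA-tagged receptors (wild type or mutant) were stably expressed in 1321N1 astrocytoma cells via retrovirus. Cells were loaded with Oregon Green BAPTA-1/AM in Krebs-HEPES pH 7.4, then kept 20 min at 28 °C before agonist injection. Fluorescence was read at 520 nm (excitation 485 nm). […] Each mutant was compared with the wild-type line of similar expression.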

[29] = system: P2Y purinoceptor 2 (Homo sapiens), P41231 [Y118A]; test: Agonist activity at N-terminal HA epitope-tagged human P2Y2 receptor Y118A mutant expressed in human 1321N1 cells assessed as increase in intracellular calcium level relative to carbachol; assay type: functional, cell-based; outline: as §2
Chain of P2Y purinoceptor 2 (Homo sapiens), P41231 [Y118A] (P41231 whole entry Y118A): as the sequence (P41231 whole entry C278S) above, with Y118A, S278C counted along it

Chain of P2Y purinoceptor 2 (Homo sapiens), P41231 [UNDEFINED MUTATION] (P41231 whole entry, looked up, stated change not applied): as the sequence (P41231 whole entry C278S) above, with S278C counted along it

`Nc1ncnc2c1ncn2[C@@H]1O[C@H](COP(=O)(O)OP(=O)(O)OP(=O)(O)O)[C@@H](O)[C@H]1O` [ADENOSINE TRIPHOSPHATE] showed a Ratio EC50 [1] of 10, an EC50 (P2Y purinoceptor 2 [2]) of 1000 nM and a Ratio EC50 [3] of 3. For the same compound, the Efficacy [4] was 5%, the EC50 (P2Y purinoceptor 2 [5]) was over 300000 nM and the Efficacy (P2Y purinoceptor 2 [6]) was 92%. The Activity (P2Y purinoceptor 2 [7]) was “Dose-dependent effect”, the EC50 (P2Y purinoceptor 2 [8]) was 95.8 nM and the EC50 (P2Y purinoceptor 2 [9]) was 63.1 nM. It also gave an EC50 (P2Y purinoceptor 2 [10]) of 30.1 nM, an Efficacy (P2Y purinoceptor 2 [11]) of 110% and an Efficacy [12] of 87%. For the same compound, the EC50 (P2Y purinoceptor 2 [13]) was 239 nM, the Efficacy [14] was 104% and the EC50 (P2Y purinoceptor 2 [15]) was 183 nM. It also gave an Efficacy [16] of 117%, an EC50 (P2Y purinoceptor 2 [17]) of 237 nM and an Efficacy [18] of 115%. The EC50 (P2Y purinoceptor 2 [19]) was 11700 nM, the Efficacy [20] was 87% and the EC50 (P2Y purinoceptor 2 [21]) was 299 nM. It also gave an EC50 (P2Y purinoceptor 2 [22]) of 111 nM, an Efficacy [23] of 130% and an EC50 (P2Y purinoceptor 2 [24]) of 120 nM. It also gave an Efficacy [25] of 126%, an Efficacy [26] of 97% and a Ratio EC50 [27] of 4. For the same compound, the Ratio EC50 [28] was 2 and the Efficacy [29] was 41%.
